{"data": "Experimental data from different studies", "target": "Dual specificity tyrosine-phosphorylation-regulated kinase 1A (DYRK1A, Homo sapiens, UniProt Q13627)", "effect on": "enzyme activity", "mode": "inhibitor", "note": "Protocols differ between the studies behind these lines."}
{"SMILES": "COc1ccc(C(=O)Nc2sc3c(c2C(N)=O)CCCC3)cc1OC", "setting": "0.5 µM", "remaining activity [%]": 97.4}
{"SMILES": "O=C(Nc1cnn(-c2csc(C(=O)NC3COC3)c2)c1)Nc1c(F)cccc1Cl", "setting": "5 µM", "remaining activity [%]": 75.1}
{"SMILES": "O=C(O)c1ccc2c(c1)nc(Nc1ccc(F)c(Cl)c1)c1ccncc12", "test": "radiometric", "setting": "1 µM", "remaining activity [%]": 0}
{"SMILES": "O=C(Nc1cnn(-c2csc(C(=O)NC3COC3)c2)c1)Nc1ccccc1Cl", "setting": "5 µM", "remaining activity [%]": 86}
{"SMILES": "O=c1c2ccccc2[nH]c(=S)n1CCN1CCC(=C(c2ccc(F)cc2)c2ccc(F)cc2)CC1", "setting": "0.5 µM", "remaining activity [%]": 99.9}
{"SMILES": "COc1cc(Cl)c(C(=O)N[C@@H](CN[C@H]2CC[C@@H](N)CC2)Cc2ccc(C#N)cc2)cc1-c1ccc(CN[C@H](C)c2ccc(C)cc2)o1", "setting": "1 µM", "remaining activity [%]": 120}
{"SMILES": "CC(C)(C)C(=O)c1sc(NC2CCCCC2)nc1N", "setting": "10 µM", "remaining activity [%]": 88}
{"SMILES": "O=C(O)c1ccc2c(c1)nc(NCCc1ccccc1)c1ncncc12", "test": "radiometric", "setting": "1 µM", "remaining activity [%]": 19}
{"SMILES": "COc1cc(Nc2cnc(C#N)c(O[C@H](C)CN(C)C)n2)ncc1-c1cnn(C)c1", "test": "radiometric", "setting": "10 µM", "remaining activity [%]": 79}
{"SMILES": "COc1cccc(CCNc2nc3cc(C(=O)O)ccc3c3cnccc23)c1", "test": "radiometric", "setting": "1 µM", "remaining activity [%]": 12}
{"SMILES": "CC(C)(C)c1nc(-c2cccc(NS(=O)(=O)c3c(F)cccc3F)c2F)c(-c2ccnc(N)n2)s1", "test": "radiometric", "setting": "1 µM", "remaining activity [%]": 90}
{"SMILES": "O=C(O)c1ccc2c(c1)nc(Nc1ccc(Cl)cc1)c1ncncc12", "test": "radiometric", "setting": "1 µM", "remaining activity [%]": 3}
{"SMILES": "O=C(O)c1ccc2c3c1cccc3c(=O)n1c3ccccc3nc21", "setting": "0.5 µM", "remaining activity [%]": 55.5}
{"SMILES": "O=C(O)c1ccc2c(c1)nc(Nc1ccccc1Cl)c1ncncc12", "test": "radiometric", "setting": "1 µM", "remaining activity [%]": 11}
{"SMILES": "Oc1cccc(-c2nc(N3CCOCC3)c3oc4ncccc4c3n2)c1", "setting": "10 µM", "remaining activity [%]": 59}
